Source: ChEMBL document CHEMBL5620424, “Design, synthesis and evaluation of novel 2-phenyl-3-(1H-pyrazol-4-yl)pyridine positive allosteric modulators for the M4 mAChR” (Eur J Med Chem, 2023)

What was measured:
[1] = target: T1, Muscarinic acetylcholine receptor M4 (Homo sapiens) (UniProt P08173); assay: […] human M4 mAChR expressed in Flp-In-CHO cells co-expressing CAMYEL biosensor assessed as change in baseline response at 10 uM incubated for 5 mins by BRET assay relative to control; assay type: cell-based
T1 sequence (whole entry): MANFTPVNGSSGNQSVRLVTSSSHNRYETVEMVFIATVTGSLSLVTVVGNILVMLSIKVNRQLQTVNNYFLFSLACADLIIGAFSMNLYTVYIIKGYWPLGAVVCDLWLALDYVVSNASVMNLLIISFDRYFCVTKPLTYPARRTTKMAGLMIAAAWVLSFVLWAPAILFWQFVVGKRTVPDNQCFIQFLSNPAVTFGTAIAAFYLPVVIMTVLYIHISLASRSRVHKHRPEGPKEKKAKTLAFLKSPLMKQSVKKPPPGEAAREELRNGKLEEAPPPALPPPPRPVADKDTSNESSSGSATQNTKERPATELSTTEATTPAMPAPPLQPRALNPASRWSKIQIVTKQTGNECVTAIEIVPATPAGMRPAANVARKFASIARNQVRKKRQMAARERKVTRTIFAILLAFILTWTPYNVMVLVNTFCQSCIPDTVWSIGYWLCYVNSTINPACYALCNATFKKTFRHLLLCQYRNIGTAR
In short: (§1)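 FlpInCHO cells stably expressing human M4 mAChR, transiently transfected with CAMYEL cAMP BRET biosensor (60 ng/well, PEI), assayed 48 h later in HBSS pH 7.4. Full ACh concentration-response curve alone or with modulator at 1 or 10 μM, co-added with coelenterazine h (5 μM), 5 min, 37 °C. Three-parameter logistic fit; ACh curve values subtracted from ACh+modulator values. Δbaseline and ΔEmax given as % of maximal ACh response without modulator. 4 experiments in duplicate, SEM pooled.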

[2] = target: T1, Muscarinic acetylcholine receptor M4 (Homo sapiens); assay: Positive allosteric modulation at human M4 mAChR expressed in Flp-In-CHO cells co-expressing CAMYEL biosensor assessed as change in ACh-mediated response incubated for 5 mins by BRET assay; assay type: cell-based; conditions: filed as positive allosteric modulator; in short: as §1
[3] = target: T1, Muscarinic acetylcholine receptor M4 (Homo sapiens); assay: Positive allosteric modulation at human M4 mAChR expressed in Flp-In-CHO cells co-expressing CAMYEL biosensor assessed as change in maximum ACh-mediated response at 10 uM incubated for 5 mins by BRET assay relative to control; assay type: cell-based; in short: as §1
[4] = target: T1, Muscarinic acetylcholine receptor M4 (Homo sapiens); assay: Displacement of 3[H]-NMS from human M4 mAChR expressed in Flp-In-CHO cells assessed as binding constant incubated for 6 hrs by microbeta2 plate reader assay; assay type: cell-based; conditions: filed as positive allosteric modulator
In short: (§2)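 Intact FlpInCHO-hM4 cells, 20,000/well grown overnight, in HBSS pH 7.4 with [3H]-NMS 0.5 nM, ACh (0.01 μM–10 mM) and modulator (0.1–10 μM), shaken 6 h at room temperature. Washed with ice-cold 0.9% NaCl, then scintillation counting. Nonspecific binding defined with 10 μM atropine. pKB and log α(ACh) from global fit to allosteric ternary complex model, with log α′(NMS) fixed at –3 under strong negative cooperativity. 4–5 experiments in duplicate.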

[5] = target: T1, Muscarinic acetylcholine receptor M4 (Homo sapiens); assay: Displacement of 3[H]-NMS from human M4 mAChR expressed in Flp-In-CHO cells assessed as binding co-operativity (log alpha) incubated for 6 hrs in presence of ACh by microbeta2 plate reader assay; assay type: cell-based; conditions: filed as positive allosteric modulator; in short: as §2
[6] = target: T1, Muscarinic acetylcholine receptor M4 (Homo sapiens); assay: Positive allosteric modulation at human M4 mAChR expressed in Flp-In-CHO cells co-expressing CAMYEL biosensor assessed as efficacy of ACh-mediated cAMP signalling (log tau B) incubated for 5 mins by BRET assay; assay type: functional, cell-based; conditions: filed as positive allosteric modulator
In short: (§3)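 CAMYEL-transfected FlpInCHO-hM4 cells (48 h post-transfection) given ACh and modulator concentration ranges in full interaction design, 5 min at 37 °C; BRET read with coelenterazine h. Fit to complete operational model of allosterism and agonism with ACh KA and modulator KB fixed from binding assays. Gives log τB and log αβ. 4–5 experiments in duplicate.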

[7] = target: T1, Muscarinic acetylcholine receptor M4 (Homo sapiens); assay: Positive allosteric modulation at human M4 mAChR expressed in Flp-In-CHO cells co-expressing CAMYEL biosensor assessed as ACh-mediated cAMP signalling co-operativity (log alpha beta) incubated for 5 mins by BRET assay; assay type: functional, cell-based; conditions: filed as positive allosteric modulator; in short: as §3
[8] = target: T1, Muscarinic acetylcholine receptor M4 (Homo sapiens); assay: Positive allosteric modulation at Rluc-tagged human M4 mAChR expressed in Flp-In-CHO cells co-expressing eYFP-tagged beta-arrestin 2 assessed as efficacy of ACh-mediated beta-arrestin 2 recruitment (log tau B) incubated for 5 mins by luminometry; assay type: cell-based; conditions: filed as positive allosteric modulator
In short: (§4)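 FlpInCHO cells co-transfected with human M4-Rluc8 (20 ng/well) and β-arrestin-2-eYFP (80 ng/well) using PEI, assayed after 48 h. Coelenterazine h (5 μM) preincubated 5 min, then ACh plus modulator ranges for 5 min at 37 °C; BRET at 475/535 nm. Fit to simplified operational model with slope 1 and KB fixed from binding. 4–5 experiments in duplicate.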

[9] = target: T1, Muscarinic acetylcholine receptor M4 (Homo sapiens); assay: Positive allosteric modulation at Rluc-tagged human M4 mAChR expressed in Flp-In-CHO cells co-expressing eYFP-tagged beta-arrestin 2 assessed as ACh-mediated beta-arrestin 2 recruitment co-operativity (log alpha beta) incubated for 5 mins by luminometry; assay type: cell-based; conditions: filed as positive allosteric modulator; in short: as §4
[10] = filed as positive allosteric modulator

| SMILES | Activity [1, 10] | deltapEC50 [2] | Emax [3, 10] | Activity [1] | Emax [3] | pKb [4] | log(activity) [5] | log(activity) [6] | log(activity) [7] | log(activity) [8] | log(activity) [9] |
| --- | --- | --- | --- | --- | --- | --- | --- | --- | --- | --- | --- |
| Cc1ccc(-c2cnn(CC3CCOCC3)c2)c(-c2ccc3c(c2)C(=O)N(C)C3)n1 | 86.7% | 1.16 | 47.1% | – | – | – | – | – | – | – | – |
| Cc1ccc(-c2cnn(Cc3ccccc3)c2)c(-c2ccc3c(c2)C(=O)N(C)C3)n1 | 77.1% | 1.87 | 63.8% | – | – | – | – | – | – | – | – |
| Cc1ccc(-c2cnn(CC3CCCC3)c2)c(-c2ccccc2)n1 | – | 1.15 | – | 32.1% | 21.8% | 4.68 | 1.98 | 0.04 | 2.46 | 0.87 | 1.87 |
| Cc1ccc(-c2cnn(C)c2)c(-c2ccc3c(c2)C(=O)N(C)C3)n1 | – | 0.57 | – | 13.7% | 27% | – | – | – | – | – | – |
| Cc1ccc(-c2cn(CC3CCCC3)nn2)c(-c2ccc3c(c2)C(=O)N(C)C3)n1 | – | 1.07 | – | 20% | 11.8% | – | – | – | – | – | – |
| Cc1ccc(-c2cnn(CC3CCCC3)c2)c(-c2cccc(C(=O)N(C)C)c2)n1 | – | 0.25 | 97.7% | 33.2% | – | 4.49 | 1.47 | -0.58 | 2.03 | -0.83 | 1.06 |
| Cc1ccc(-n2cc(CC3CCCC3)nn2)c(-c2ccc3c(c2)C(=O)N(C)C3)n1 | – | 1.06 | – | 24.5% | 13.9% | – | – | – | – | – | – |
| Cc1ccc(-c2cnn(CC3CCC3)c2)c(-c2ccc3c(c2)C(=O)N(C)C3)n1 | 124% | 1.05 | 74% | – | – | – | – | – | – | – | – |
| Cc1ccc(-c2cnn(CC3CCCC3)c2)c(-c2ccc3c(c2)NC(=O)C3)n1 | – | 1.24 | – | 18.6% | 39% | – | – | – | – | – | – |
| Cc1ccc(-c2cnn(CC3CCN(C(=O)OC(C)(C)C)CC3)c2)c(-c2ccc3c(c2)C(=O)N(C)C3)n1 | – | 0.6 | 52.5% | 5.53% | – | – | – | – | – | – | – |
| Cc1ccc(-c2cnn(CC3CCCC3)c2)c(-c2ccc(N)cc2)n1 | 88.1% | 1.31 | 80.6% | – | – | – | – | – | – | – | – |
| CN1Cc2ccc(-c3nccnc3-c3cnn(CC4CCCC4)c3)cc2C1=O | 48.5% | -0.34 | – | – | 35.1% | 4.55 | 1.41 | -0.74 | 1.81 | 0.07 | 0.94 |
| Cc1ccc(-c2cnn(CC(C)C)c2)c(-c2ccc3c(c2)C(=O)N(C)C3)n1 | 108% | 1.36 | 84.8% | – | – | – | – | – | – | – | – |
| CN1Cc2ccc(-c3ccccc3-c3cnn(CC4CCCC4)c3)cc2C1=O | – | 0.63 | – | 6.49% | 25.6% | – | – | – | – | – | – |
| Cc1ccc(-c2cnn(CC3CCCC3)c2)c(-c2cccc(N)c2)n1 | 51.7% | 1.35 | 53.5% | – | – | – | – | – | – | – | – |
| CC(=O)Nc1cccc(-c2nc(C)ccc2-c2cnn(CC3CCCC3)c2)c1 | 52.2% | 1.63 | 57.7% | – | – | – | – | – | – | – | – |
| Cc1ccc(-c2cnn(CC3CCCC3)c2)c(-c2ccc3c(c2)C(=O)NC3)n1 | 89.7% | 2.57 | 73.3% | – | – | – | – | – | – | – | – |
| Cc1ccc(-c2cnn(CC3CC3)c2)c(-c2ccc3c(c2)C(=O)N(C)C3)n1 | 102% | 1.64 | 69.6% | – | – | 5.84 | 1.95 | -0.54 | 2.22 | 0.64 | 1.29 |
| CN1Cc2ccc(-c3ncccc3-c3cnn(CC4CCCC4)c3)cc2C1=O | – | 0.88 | 41.6% | 13% | – | 5.33 | 2.18 | -0.81 | 2.47 | 0.51 | 2.09 |
| Cc1ccc(-c2cnn(CC3CCCCC3)c2)c(-c2ccc3c(c2)C(=O)N(C)C3)n1 | 106% | 0.73 | 63.9% | – | – | 6.11 | 1.92 | -0.88 | 2.01 | 0.56 | 1.1 |
| CCCN1Cc2ccc(-c3nc(C)ccc3-c3cnn(CC4CCCC4)c3)cc2C1=O | 83.3% | 2.11 | 50.5% | – | – | – | – | – | – | – | – |
| CN1Cc2ccc(-c3cnccc3-c3cnn(CC4CCCC4)c3)cc2C1=O | 47.2% | 0.17 | 56.8% | – | – | – | – | – | – | – | – |
| Cc1ccc(-c2ccc3c(c2)C(=O)N(C)C3)c(-c2cnn(CC3CCOCC3)c2)n1 | – | 0.58 | – | 4.76% | 3.58% | – | – | – | – | – | – |
| Cc1ccc(-c2cnn(CC3CCCC3)c2)c(-c2cccc(C(N)=O)c2)n1 | 77.3% | 1.33 | 65.6% | – | – | – | – | – | – | – | – |
| CN1Cc2ccc(-c3ccncc3-c3cnn(CC4CCCC4)c3)cc2C1=O | 90.6% | 1.49 | 66.6% | – | – | – | – | – | – | – | – |
| CNC(=O)c1cccc(-c2nc(C)ccc2-c2cnn(CC3CCCC3)c2)c1 | 78.2% | 1.99 | 61.3% | – | – | – | – | – | – | – | – |
